Test results taken from ChEMBL document CHEMBL1155468, “Syntheses and evaluation of anticonvulsant profile and teratogenicity of novel amide derivatives of branched aliphatic carboxylic acids with 4-aminobenzensulfonamide” (J Med Chem, 2010).
Calls of active or inactive are those of the source. The rule behind the calls is not given here.

What was measured:
Mus musculus [1] = assay: Anticonvulsant activity in CF1 albino mouse assessed as inhibition of maximal electroshock-induced seizures at 30 mg/kg, ip after 0.5 hrs; type: functional, organism-based; parameters: dose 30 mg/kg
Procedure, shortened: (§1)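 Test compounds suspended in 0.5% methylcellulose and given ip to adult male CF no. 1 albino mice (18-25 g) at 0.01 mL/g body weight before maximal electroshock challenge.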

Mus musculus [2] = assay: Neurotoxicity in CF1 albino mouse assessed as motor impairment at 30 mg/kg, ip after 0.5 hrs; type: toxicity, organism-based; parameters: dose 30 mg/kg, route intraperitoneal; conditions: in vivo
Rattus norvegicus [3] = assay: Anticonvulsant activity in Sprague-Dawley rat assessed as inhibition of maximal electroshock-induced seizures at 30 mg/kg, po after 15 mins
Mus musculus [4] = assay: Teratogenic effect in SWV mouse assessed as resorptions at 316 mg/kg, ip administered on morning of day 8 of gestation; type: toxicity, organism-based; parameters: dose 316 mg/kg, route intraperitoneal; conditions: in vivo
Procedure, shortened: (§2)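 SWV inbred mice: two-month-old nulligravid females mated overnight with males and checked for vaginal plugs next morning; gestation onset taken as 10 p.m. the previous night. On gestation day 8.5 each dam got one ip injection, 0.55–2.7 mmol/kg, in 25% aqueous Cremophor EL (vehicle controls dosed alike), 10 μL/g body weight. Litters and implants tallied; resorptions and live fetuses reported as counts with percentages.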

Mus musculus [5] = assay: Teratogenic effect in SWV mouse assessed as resorptions at 159 mg/kg, ip administered on morning of day 8 of gestation; type: toxicity, organism-based; parameters: dose 159 mg/kg, route intraperitoneal; conditions: in vivo; procedure, shortened: as §2
Mus musculus [6] = assay: Teratogenic effect in SWV mouse assessed as resorptions at 783 mg/kg, ip administered on morning of day 8 of gestation; type: toxicity, organism-based; parameters: dose 783 mg/kg, route intraperitoneal; conditions: in vivo; procedure, shortened: as §2
Rattus norvegicus [7] = assay: Anticonvulsant activity in Sprague-Dawley rat assessed as inhibition of maximal electroshock-induced seizures at 30 mg/kg, po after 4 hrs
Mus musculus [8] = assay: Anticonvulsant activity in CF1 albino mouse assessed as inhibition of subcutaneous pentylenetetrazole-induced seizures at 30 mg/kg, ip after 4 hrs; type: functional, organism-based; parameters: dose 30 mg/kg
Procedure, shortened: (§3)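 Adult male CF no. 1 albino mice (18-25 g) dosed ip with compound suspended in 0.5% methylcellulose (0.01 mL/g). Convulsant: pentylenetetrazol dissolved in 0.9% saline as a 0.85% solution for mice, given subcutaneously.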

Mus musculus [9] = assay: Anticonvulsant activity in CF1 albino mouse assessed as inhibition of maximal electroshock-induced seizures at 30 mg/kg, ip after 4 hrs; type: functional, organism-based; parameters: dose 30 mg/kg; procedure, shortened: as §1
Mus musculus [10] = assay: Anticonvulsant activity in CF1 albino mouse assessed as inhibition of subcutaneous pentylenetetrazole-induced seizures at 30 mg/kg, ip after 0.5 hrs; type: functional, organism-based; parameters: dose 30 mg/kg; procedure, shortened: as §3
Mus musculus [11] = assay: Neurotoxicity in CF1 albino mouse assessed as motor impairment at 300 mg/kg, ip after 0.5 hrs; type: toxicity, organism-based; parameters: dose 300 mg/kg, route intraperitoneal; conditions: in vivo
Mus musculus [12] = assay: Neurotoxicity in CF1 albino mouse assessed as motor impairment at 30 mg/kg, ip after 4 hrs; type: toxicity, organism-based; parameters: dose 30 mg/kg, route intraperitoneal; conditions: in vivo
Mus musculus [13] = assay: Neurotoxicity in CF1 albino mouse assessed as motor impairment at 100 mg/kg, ip after 4 hrs; type: toxicity, organism-based; parameters: dose 100 mg/kg, route intraperitoneal; conditions: in vivo
Mus musculus [14] = assay: Teratogenic effect in SWV mouse assessed as live fetuses at 316 mg/kg, ip administered on morning of day 8 of gestation; type: toxicity, organism-based; parameters: dose 316 mg/kg, route intraperitoneal; conditions: in vivo; procedure, shortened: as §2
Mus musculus [15] = assay: Anticonvulsant activity in CF1 albino mouse assessed as inhibition of maximal electroshock-induced seizures at 300 mg/kg, ip after 4 hrs; type: functional, organism-based; parameters: dose 300 mg/kg; procedure, shortened: as §1
Mus musculus [16] = assay: Anticonvulsant activity in CF1 albino mouse assessed as inhibition of subcutaneous pentylenetetrazole-induced seizures at 300 mg/kg, ip after 0.5 hrs; type: functional, organism-based; parameters: dose 300 mg/kg; procedure, shortened: as §3
Mus musculus [17] = assay: Teratogenic effect in SWV mouse assessed as dead fetuses at 522 mg/kg, ip administered on morning of day 8 of gestation; type: toxicity, organism-based; parameters: dose 522 mg/kg, route intraperitoneal; conditions: in vivo
Procedure, shortened: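 Inbred SWV mice, which are susceptible to VPA-induced neural tube defects. Two-month-old nulligravid females were mated overnight and checked for vaginal plugs next morning; gestation onset was taken as 10 p.m. the prior night. On gestation day 8.5, each dam received a single ip dose (range 0.55-2.7 mmol/kg) in 25% aqueous Cremophor EL at 10 μL/g. Dead fetuses were counted per implants.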

Mus musculus [18] = assay: Neurotoxicity in CF1 albino mouse assessed as motor impairment at 300 mg/kg, ip after 4 hrs; type: toxicity, organism-based; parameters: dose 300 mg/kg, route intraperitoneal; conditions: in vivo
Mus musculus [19] = assay: Neurotoxicity in CF1 albino mouse assessed as motor impairment at 100 mg/kg, ip after 0.5 hrs; type: toxicity, organism-based; parameters: dose 100 mg/kg, route intraperitoneal; conditions: in vivo
Rattus norvegicus [20] = assay: Anticonvulsant activity in Sprague-Dawley rat assessed as inhibition of maximal electroshock-induced seizures at 30 mg/kg, po after 1 hr
Mus musculus [21] = assay: Anticonvulsant activity in CF1 albino mouse assessed as inhibition of subcutaneous pentylenetetrazole-induced seizures at 300 mg/kg, ip after 4 hrs; type: functional, organism-based; parameters: dose 300 mg/kg; procedure, shortened: as §3
Mus musculus [22] = assay: Anticonvulsant activity in CF1 albino mouse assessed as inhibition of subcutaneous pentylenetetrazole-induced seizures at 100 mg/kg, ip after 4 hrs; type: functional, organism-based; parameters: dose 100 mg/kg; procedure, shortened: as §3
Mus musculus [23] = assay: Anticonvulsant activity in CF1 albino mouse assessed as inhibition of subcutaneous pentylenetetrazole-induced seizures at 100 mg/kg, ip after 0.5 hrs; type: functional, organism-based; parameters: dose 100 mg/kg; procedure, shortened: as §3
Mus musculus [24] = assay: Teratogenic effect in SWV mouse assessed as fetuses with neural tube deffects at 522 mg/kg, ip administered on morning of day 8 of gestation; type: toxicity, organism-based; parameters: dose 522 mg/kg, route intraperitoneal; conditions: in vivo
Procedure, shortened: (§4)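 Two-month-old nulligravid SWV females were mated overnight and checked for vaginal plugs the next morning; gestation onset was set at 10 p.m. the previous night. On gestation day 8.5, each dam received a single ip injection (0.55-2.7 mmol/kg range) or vehicle (25% aqueous Cremophor EL) at 10 μL/g body weight. Litters were scored for implants, resorptions, live and dead fetuses, and fetuses with neural tube defects.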

Rattus norvegicus [25] = assay: Anticonvulsant activity in Sprague-Dawley rat assessed as inhibition of maximal electroshock-induced seizures at 30 mg/kg, po after 30 mins
Mus musculus [26] = assay: Teratogenic effect in SWV mouse assessed as resorptions at 522 mg/kg, ip administered on morning of day 8 of gestation; type: toxicity, organism-based; parameters: dose 522 mg/kg, route intraperitoneal; conditions: in vivo; procedure, shortened: as §2
Mus musculus [27] = assay: Teratogenic effect in SWV mouse assessed as live fetuses at 159 mg/kg, ip administered on morning of day 8 of gestation; type: toxicity, organism-based; parameters: dose 159 mg/kg, route intraperitoneal; conditions: in vivo; procedure, shortened: as §4
Mus musculus [28] = assay: Anticonvulsant activity in CF1 albino mouse assessed as inhibition of maximal electroshock-induced seizures at 100 mg/kg, ip after 4 hrs; type: functional, organism-based; parameters: dose 100 mg/kg; procedure, shortened: as §1
Mus musculus [29] = assay: Teratogenic effect in SWV mouse assessed as live fetuses at 783 mg/kg, ip administered on morning of day 8 of gestation; type: toxicity, organism-based; parameters: dose 783 mg/kg, route intraperitoneal; conditions: in vivo; procedure, shortened: as §2
Mus musculus [30] = assay: Anticonvulsant activity in CF1 albino mouse assessed as inhibition of maximal electroshock-induced seizures at 100 mg/kg, ip after 0.5 hrs; type: functional, organism-based; parameters: dose 100 mg/kg; procedure, shortened: as §1
Mus musculus [31] = assay: Anticonvulsant activity in CF1 albino mouse assessed as inhibition of maximal electroshock-induced seizures at 300 mg/kg, ip after 0.5 hrs; type: functional, organism-based; parameters: dose 300 mg/kg; procedure, shortened: as §1
Mus musculus [32] = assay: Teratogenic effect in SWV mouse assessed as live fetuses at 522 mg/kg, ip administered on morning of day 8 of gestation; type: toxicity, organism-based; parameters: dose 522 mg/kg, route intraperitoneal; conditions: in vivo; procedure, shortened: as §2
Mus musculus [33] = assay: Teratogenic effect in SWV mouse assessed as live fetuses at 452 mg/kg, ip administered on morning of day 8 of gestation; type: toxicity, organism-based; parameters: dose 452 mg/kg, route intraperitoneal; conditions: in vivo
Mus musculus [34] = assay: Teratogenic effect in SWV mouse assessed as resorptions at 181 mg/kg, ip administered on morning of day 8 of gestation; type: toxicity, organism-based; parameters: dose 181 mg/kg, route intraperitoneal; conditions: in vivo
Mus musculus [35] = assay: Teratogenic effect in SWV mouse assessed as resorptions at 301 mg/kg, ip administered on morning of day 8 of gestation; type: toxicity, organism-based; parameters: dose 301 mg/kg, route intraperitoneal; conditions: in vivo
Mus musculus [36] = assay: Teratogenic effect in SWV mouse assessed as resorptions at 91 mg/kg, ip administered on morning of day 8 of gestation; type: toxicity, organism-based; parameters: dose 91 mg/kg, route intraperitoneal; conditions: in vivo
Mus musculus [37] = assay: Teratogenic effect in SWV mouse assessed as dead fetuses at 301 mg/kg, ip administered on morning of day 8 of gestation; type: toxicity, organism-based; parameters: dose 301 mg/kg, route intraperitoneal; conditions: in vivo
Mus musculus [38] = assay: Teratogenic effect in SWV mouse assessed as fetuses with neural tube deffects at 301 mg/kg, ip administered on morning of day 8 of gestation; type: toxicity, organism-based; parameters: dose 301 mg/kg, route intraperitoneal; conditions: in vivo
Mus musculus [39] = assay: Teratogenic effect in SWV mouse assessed as dead fetuses at 452 mg/kg, ip administered on morning of day 8 of gestation; type: toxicity, organism-based; parameters: dose 452 mg/kg, route intraperitoneal; conditions: in vivo
Mus musculus [40] = assay: Teratogenic effect in SWV mouse assessed as dead fetuses at 91 mg/kg, ip administered on morning of day 8 of gestation; type: toxicity, organism-based; parameters: dose 91 mg/kg, route intraperitoneal; conditions: in vivo
Mus musculus [41] = assay: Teratogenic effect in SWV mouse assessed as resorptions at 452 mg/kg, ip administered on morning of day 8 of gestation; type: toxicity, organism-based; parameters: dose 452 mg/kg, route intraperitoneal; conditions: in vivo
Mus musculus [42] = assay: Teratogenic effect in SWV mouse assessed as live fetuses at 301 mg/kg, ip administered on morning of day 8 of gestation; type: toxicity, organism-based; parameters: dose 301 mg/kg, route intraperitoneal; conditions: in vivo; procedure, shortened: as §4
Mus musculus [43] = assay: Teratogenic effect in SWV mouse assessed as live fetuses at 91 mg/kg, ip administered on morning of day 8 of gestation; type: toxicity, organism-based; parameters: dose 91 mg/kg, route intraperitoneal; conditions: in vivo

SMILES	Activity (Mus musculus [1])	Activity (Mus musculus [2])	Activity (Mus musculus [8])	Activity (Mus musculus [9])	Activity (Mus musculus [10])	Activity (Mus musculus [11])	Activity (Mus musculus [12])	Activity (Mus musculus [13])	Activity (Mus musculus [15])	Activity (Mus musculus [16])	Activity (Mus musculus [18])	Activity (Mus musculus [19])	Activity (Mus musculus [21])	Activity (Mus musculus [22])	Activity (Mus musculus [23])	Activity (Mus musculus [28])	Activity (Mus musculus [30])	Activity (Mus musculus [31])	also measured
NS(=O)(=O)c1ccc(NC(=O)Cc2ccccc2)cc1	inactive	Non-toxic	inactive	inactive	inactive	Non-toxic	Non-toxic	Non-toxic	Active	inactive	Non-toxic	Non-toxic	inactive	inactive	inactive	Active	Active	Active	Activity (Rattus norvegicus [3]): inactive; Activity (Mus musculus [4]): 3.6%; Activity (Mus musculus [5]): 6.2%; Activity (Mus musculus [6]): 83.3%; Activity (Rattus norvegicus [7]): Active; Activity (Mus musculus [14]): 96.4%; Activity (Mus musculus [17]): 1.8%; Activity (Rattus norvegicus [20]): Active; Activity (Mus musculus [24]): 3%; Activity (Rattus norvegicus [25]): inactive; Activity (Mus musculus [26]): 34.5%; Activity (Mus musculus [27]): 93.8%; Activity (Mus musculus [29]): 16.7%; Activity (Mus musculus [32]): 63.7%
CCCC(CCC)C(=O)O [VALPROIC ACID]	inactive	Non-toxic	inactive	inactive	inactive	Toxic	Non-toxic	Non-toxic	inactive	Active	Non-toxic	Non-toxic	inactive	inactive	inactive	inactive	inactive	Active	Activity (Mus musculus [33]): 88.1%; Activity (Mus musculus [34]): 7.7%; Activity (Mus musculus [35]): 11%; Activity (Mus musculus [36]): 5.7%; Activity (Mus musculus [37]): 2.6%; Activity (Mus musculus [38]): 1.5%; Activity (Mus musculus [39]): 0.6%; Activity (Mus musculus [40]): 0.7%; Activity (Mus musculus [41]): 11.3%; Activity (Mus musculus [42]): 86.4%; Activity (Mus musculus [43]): 93.6%
